Test results taken from ChEMBL document CHEMBL3421623 (J Med Chem, 2015).

Columns and labels:
[1] = molecular target: T1, Estrogen receptor beta (Homo sapiens, UniProt Q92731); experiment: Displacement of fluorescein-labeled ES2 from human recombinant ERbeta receptor after 2 hrs by fluorescence polarization assay
Method in brief: (§1)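 Fluorescence polarization competition. Compound in methanol or DMSO mixed with ES2 screening buffer (100 mM potassium phosphate, 100 μg/mL BGG, 0.02% NaN₃). Preformed complex added to final 9 nM ES2 with 30 nM ER-α or 20 nM ER-β. Polarization expressed as % of vehicle control; EC50 from one-site competition fit.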

[2] = molecular target: T2, Aromatase (Homo sapiens, UniProt P11511); experiment: Inhibition of human recombinant aromatase using 7-methoxy-trifluoromethylcoumarin as substrate assessed as formation of fluorescent metabolite after 30 mins by fluorescence assay; conditions: for inhibition (INH): human, 0.5 h
T2 sequence (P11511 whole entry): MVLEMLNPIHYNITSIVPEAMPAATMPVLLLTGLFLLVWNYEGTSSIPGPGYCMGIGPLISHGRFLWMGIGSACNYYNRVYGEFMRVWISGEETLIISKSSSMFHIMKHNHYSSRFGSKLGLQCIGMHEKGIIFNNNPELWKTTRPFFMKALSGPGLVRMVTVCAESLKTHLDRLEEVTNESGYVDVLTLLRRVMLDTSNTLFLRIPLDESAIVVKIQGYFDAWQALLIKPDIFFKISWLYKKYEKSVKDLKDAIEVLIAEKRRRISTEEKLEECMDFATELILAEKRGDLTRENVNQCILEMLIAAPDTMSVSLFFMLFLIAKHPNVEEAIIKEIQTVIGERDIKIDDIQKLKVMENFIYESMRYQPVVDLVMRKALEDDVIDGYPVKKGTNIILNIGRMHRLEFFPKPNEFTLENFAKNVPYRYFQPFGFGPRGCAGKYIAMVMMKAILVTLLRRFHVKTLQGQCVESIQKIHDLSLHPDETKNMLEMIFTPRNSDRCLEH
Method in brief: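 Recombinant human CYP19 with MFC substrate, converted to fluorescent HFC, in 0.1 M potassium phosphate pH 7.4. NADPH-regenerating mix (NADP⁺, MgCl₂, glucose-6-phosphate, G6PDH); compound prewarmed 10 min at 37 °C, then 30 min reaction stopped with Tris base in acetonitrile. Activity as % of vehicle control; IC50 from one-site competition fit; Ki from Lineweaver–Burk data by nonlinear regression.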

[3] = molecular target: T3, Estrogen receptor (Homo sapiens, UniProt P03372); experiment: Displacement of fluorescein-labeled ES2 from human recombinant ERalpha receptor after 2 hrs by fluorescence polarization assay; method in brief: as §1
T3 sequence (P03372 whole entry): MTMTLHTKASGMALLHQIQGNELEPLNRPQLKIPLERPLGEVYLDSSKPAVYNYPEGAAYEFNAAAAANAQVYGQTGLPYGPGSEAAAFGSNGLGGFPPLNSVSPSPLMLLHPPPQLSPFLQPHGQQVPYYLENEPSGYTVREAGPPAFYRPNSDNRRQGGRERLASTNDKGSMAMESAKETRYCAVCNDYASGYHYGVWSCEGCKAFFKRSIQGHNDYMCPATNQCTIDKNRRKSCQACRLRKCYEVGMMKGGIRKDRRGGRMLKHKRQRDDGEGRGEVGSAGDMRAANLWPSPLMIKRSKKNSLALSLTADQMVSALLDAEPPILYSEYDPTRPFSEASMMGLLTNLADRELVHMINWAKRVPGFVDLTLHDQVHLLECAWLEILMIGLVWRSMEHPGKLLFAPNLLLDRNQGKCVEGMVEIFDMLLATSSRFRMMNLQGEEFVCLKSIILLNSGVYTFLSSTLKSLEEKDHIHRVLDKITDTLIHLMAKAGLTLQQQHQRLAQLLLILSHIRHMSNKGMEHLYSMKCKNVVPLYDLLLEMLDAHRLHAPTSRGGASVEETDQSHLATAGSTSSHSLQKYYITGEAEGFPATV

[4] = molecular target: T4, Estrogen receptor (Homo sapiens) (UniProt P03372); experiment: Antiestrogenic effect at estrogen receptor in human MCF7 cells assessed as inhibition of E2-induced progesterone receptor mRNA expression at 1000 nM after 24 hrs by real time quantitative PCR; type: cell-based; parameters: scale not given: the % may be the effect or the level left
T4 sequence (whole entry): T3 sequence (P03372 whole entry)
Method in brief: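 MCF-7 cells (10⁵/well) grown in MEM + 10% FBS at 37 °C, 5% CO₂, then preconditioned 72 h in charcoal-stripped FBS. Treated 24 h with 1 μM compound or vehicle (0.1% methanol) plus 10 nM E2 in MEM/10% charcoal-stripped FBS. PGR mRNA extracted after genomic DNA removal and quantified by qPCR (40 cycles, Ct). Reported as % of E2-alone expression (100%); 1 μM endoxifen as positive control.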

[5] = molecular target: T5, Cytochrome P450 1A2 (Homo sapiens, UniProt P05177); experiment: Inhibition of human recombinant CYP1A2 assessed as metabolism of 3-cyano-7-ethoxycoumarin after 30 mins by fluorescence assay; type: ADME
T5 sequence (P05177 whole entry): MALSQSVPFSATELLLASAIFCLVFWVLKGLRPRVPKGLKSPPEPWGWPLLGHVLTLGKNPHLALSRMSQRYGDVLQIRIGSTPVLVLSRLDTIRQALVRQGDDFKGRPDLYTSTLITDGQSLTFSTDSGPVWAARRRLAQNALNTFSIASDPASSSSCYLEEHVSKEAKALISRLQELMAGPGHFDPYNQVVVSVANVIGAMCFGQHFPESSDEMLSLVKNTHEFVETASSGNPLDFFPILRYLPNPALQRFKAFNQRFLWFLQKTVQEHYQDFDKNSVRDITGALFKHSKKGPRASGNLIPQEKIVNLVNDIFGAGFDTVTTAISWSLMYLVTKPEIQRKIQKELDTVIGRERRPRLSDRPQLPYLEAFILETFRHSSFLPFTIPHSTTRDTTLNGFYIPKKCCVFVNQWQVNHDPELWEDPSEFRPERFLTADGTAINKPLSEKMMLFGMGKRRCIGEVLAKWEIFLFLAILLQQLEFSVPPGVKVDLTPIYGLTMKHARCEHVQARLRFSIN

[6] = molecular target: Cytochrome P450 3A5 (Homo sapiens, UniProt P20815); experiment: Inhibition of human recombinant CYP3A5 assessed as metabolism of 7-benzyloxy-4-trifluoromethylcoumarin to HFC after 30 mins by fluorescence assay; type: ADME
Chain of Cytochrome P450 3A5 (P20815 whole entry): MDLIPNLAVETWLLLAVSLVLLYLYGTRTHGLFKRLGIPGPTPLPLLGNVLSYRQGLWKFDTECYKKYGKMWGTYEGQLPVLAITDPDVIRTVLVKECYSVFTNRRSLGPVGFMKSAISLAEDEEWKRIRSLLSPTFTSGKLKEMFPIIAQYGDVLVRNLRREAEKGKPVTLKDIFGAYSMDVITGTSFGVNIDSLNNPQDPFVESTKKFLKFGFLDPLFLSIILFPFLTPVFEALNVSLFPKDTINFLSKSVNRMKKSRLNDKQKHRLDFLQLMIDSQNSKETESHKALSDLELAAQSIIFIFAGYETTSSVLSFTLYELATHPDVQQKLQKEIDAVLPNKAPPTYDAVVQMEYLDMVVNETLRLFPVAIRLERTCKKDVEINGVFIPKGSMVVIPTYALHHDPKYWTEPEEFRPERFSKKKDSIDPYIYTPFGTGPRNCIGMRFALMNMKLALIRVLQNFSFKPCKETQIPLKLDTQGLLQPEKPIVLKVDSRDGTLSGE

[7] = molecular target: Cytochrome P450 3A4 (Homo sapiens, UniProt P08684); experiment: Inhibition of human recombinant CYP3A4 assessed as metabolism of 7-benzyloxy-4-trifluoromethylcoumarin to HFC after 30 mins by fluorescence assay; type: ADME
Chain of Cytochrome P450 3A4 (P08684 whole entry): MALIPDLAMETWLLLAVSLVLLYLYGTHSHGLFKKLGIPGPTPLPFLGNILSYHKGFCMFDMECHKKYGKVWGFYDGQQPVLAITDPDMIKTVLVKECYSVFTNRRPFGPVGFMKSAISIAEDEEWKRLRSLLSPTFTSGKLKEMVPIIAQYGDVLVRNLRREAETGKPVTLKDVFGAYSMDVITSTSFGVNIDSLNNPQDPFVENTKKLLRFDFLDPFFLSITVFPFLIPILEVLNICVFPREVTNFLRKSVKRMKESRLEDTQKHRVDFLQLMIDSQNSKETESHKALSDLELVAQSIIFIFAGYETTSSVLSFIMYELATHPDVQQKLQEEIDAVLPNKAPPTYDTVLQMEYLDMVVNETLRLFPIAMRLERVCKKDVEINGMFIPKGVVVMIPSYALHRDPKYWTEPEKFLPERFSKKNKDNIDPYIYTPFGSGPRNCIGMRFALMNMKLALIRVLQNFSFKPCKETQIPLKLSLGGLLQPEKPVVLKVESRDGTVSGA

[8] = molecular target: Cytochrome P450 2D6 (Homo sapiens, UniProt P10635); experiment: Inhibition of human recombinant CYP2D6 after 30 mins by fluorescence assay; type: ADME
Chain of Cytochrome P450 2D6 (P10635 whole entry): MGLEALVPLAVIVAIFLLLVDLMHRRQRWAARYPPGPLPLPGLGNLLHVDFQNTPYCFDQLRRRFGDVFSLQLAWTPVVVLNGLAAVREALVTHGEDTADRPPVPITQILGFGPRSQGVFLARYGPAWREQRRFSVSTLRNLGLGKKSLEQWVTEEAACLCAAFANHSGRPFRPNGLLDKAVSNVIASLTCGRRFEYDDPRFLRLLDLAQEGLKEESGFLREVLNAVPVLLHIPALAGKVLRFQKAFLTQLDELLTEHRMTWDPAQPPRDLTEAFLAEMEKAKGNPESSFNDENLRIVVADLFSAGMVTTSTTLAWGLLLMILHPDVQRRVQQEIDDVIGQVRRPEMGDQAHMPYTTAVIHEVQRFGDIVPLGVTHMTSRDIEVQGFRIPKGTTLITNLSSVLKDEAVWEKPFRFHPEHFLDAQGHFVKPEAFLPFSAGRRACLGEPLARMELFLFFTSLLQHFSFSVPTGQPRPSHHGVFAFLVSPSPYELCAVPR

[9] = molecular target: T6, Cytochrome P450 2A6 (Homo sapiens, UniProt P11509); experiment: Inhibition of human recombinant CYP2A6 assessed as metabolism of coumarin to 7-hydroxycoumarin after 30 mins by fluorescence assay; type: ADME
T6 sequence (P11509 whole entry): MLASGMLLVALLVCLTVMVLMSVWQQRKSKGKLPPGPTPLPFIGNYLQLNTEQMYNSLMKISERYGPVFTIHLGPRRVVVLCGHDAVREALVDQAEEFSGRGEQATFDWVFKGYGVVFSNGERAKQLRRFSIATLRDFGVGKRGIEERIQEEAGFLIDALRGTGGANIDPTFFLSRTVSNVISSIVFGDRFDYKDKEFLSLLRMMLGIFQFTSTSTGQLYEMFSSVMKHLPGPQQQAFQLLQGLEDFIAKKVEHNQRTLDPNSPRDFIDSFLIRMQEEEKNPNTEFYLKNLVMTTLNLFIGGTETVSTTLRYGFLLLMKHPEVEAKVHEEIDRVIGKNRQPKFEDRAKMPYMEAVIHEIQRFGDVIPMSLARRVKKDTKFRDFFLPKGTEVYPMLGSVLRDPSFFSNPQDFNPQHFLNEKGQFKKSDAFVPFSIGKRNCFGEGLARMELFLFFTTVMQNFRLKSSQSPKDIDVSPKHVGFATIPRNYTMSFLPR

[10] = molecular target: T4, Estrogen receptor (Homo sapiens); experiment: Displacement of fluorescein-labeled ES2 from human recombinant ERalpha receptor at 100000 nM after 2 hrs by fluorescence polarization assay
Method in brief: (§2)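 Same ES2 fluorescence polarization setup: 9 nM ES2 with 30 nM ER-α or 20 nM ER-β, in phosphate/BGG buffer, 2 h in the dark. Each compound tested at a single 100000 nM and reported as percent ER competition versus vehicle control. Compounds were E/Z isomer mixtures (mostly 1:1). Mean of at least three experiments.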

[11] = molecular target: T1, Estrogen receptor beta; experiment: Displacement of fluorescein-labeled ES2 from human recombinant ERbeta receptor at 100000 nM after 2 hrs by fluorescence polarization assay; method in brief: as §2

T1 sequence (Q92731 whole entry): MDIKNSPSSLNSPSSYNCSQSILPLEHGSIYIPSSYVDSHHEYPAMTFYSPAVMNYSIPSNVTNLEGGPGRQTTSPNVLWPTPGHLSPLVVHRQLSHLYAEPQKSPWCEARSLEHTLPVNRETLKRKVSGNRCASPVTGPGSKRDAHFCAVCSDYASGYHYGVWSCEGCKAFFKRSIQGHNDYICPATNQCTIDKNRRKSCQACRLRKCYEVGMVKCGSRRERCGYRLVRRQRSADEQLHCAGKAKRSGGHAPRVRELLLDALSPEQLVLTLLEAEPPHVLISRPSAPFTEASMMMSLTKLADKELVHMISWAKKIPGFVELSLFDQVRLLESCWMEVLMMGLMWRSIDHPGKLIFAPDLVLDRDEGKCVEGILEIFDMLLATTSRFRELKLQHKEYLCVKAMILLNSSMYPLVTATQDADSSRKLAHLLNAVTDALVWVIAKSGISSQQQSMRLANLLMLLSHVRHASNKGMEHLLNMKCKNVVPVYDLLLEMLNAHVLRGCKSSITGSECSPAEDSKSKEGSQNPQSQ

| SMILES | EC50 [1] [nM] | IC50 [2] [nM] | EC50 [3] [nM] | Activity [4] [%] | Activity [10] [%] | Activity [11] [%] | also measured |
| --- | --- | --- | --- | --- | --- | --- | --- |
| CCC(CC)=C(c1ccc(O)cc1)c1ccc(OCCN)cc1 | 202 | 1320 | 277 | – | – | – | – |
| NCCOc1ccc(C(=C(c2ccccc2)c2ccccc2)c2ccc(O)cc2)cc1 | 478 | 1930 | 653 | – | – | – | – |
| NCCOc1ccc(/C(=C(/Cn2cnnc2)c2ccccc2)c2ccc(O)cc2)cc1 | 47.7 | 715 | 56.5 | 47 | – | – | – |
| NCCOc1ccc(/C(=C(\Cn2cnnc2)c2ccccc2)c2ccc(O)cc2)cc1 | 57.5 | 699 | 176 | 44 | – | – | – |
| CC/C(=C(/c1ccc(O)cc1)c1ccc(OCCN)cc1)c1ccccc1 (mixture of isomers) | – | – | – | 32 | – | – | IC50 [5]: 207 nM; IC50 [6]: 723 nM; Ki [6]: 829 nM; IC50 [7]: 285 nM; Ki [7]: 375 nM; Ki [8]: Not Active; inhibition (INH) ([8]; human, recombinant enzyme, 0.5 h): Not Active; IC50 [9]: 6370 nM; Ki [9]: 2180 nM |
| CC/C(=C(/c1ccc(O)cc1)c1ccc(OCCN)cc1)c1ccc(F)cc1 (mixture of isomers) | 49.2 | 1020 | 87.8 | 42 | – | – | – |
| NCCOc1ccc(/C(=C/c2ccccc2)c2ccc(O)cc2)cc1 (mixture of isomers) | 19.5 | 6290 | 1050 | – | – | – | – |
| C/C(=C(/c1ccc(O)cc1)c1ccc(OCCN)cc1)c1ccccc1 (mixture of isomers) | 27.8 | 337 | 675 | – | – | – | – |
| NCCOc1ccc(/C(=C(\CCCl)c2ccccc2)c2ccc(O)cc2)cc1 (mixture of isomers) | 52 | 143 | 265 | – | – | – | – |
| CC(C)/C(=C(/c1ccc(O)cc1)c1ccc(OCCN)cc1)c1ccccc1 (mixture of isomers) | – | 328 | – | – | 54 | 68 | – |
| NCCOc1ccc(/C(=C(\Cn2ccnc2)c2ccccc2)c2ccc(O)cc2)cc1 (mixture of isomers) | – | 16.9 | – | – | 59 | 74 | – |
| NCCOc1ccc(/C(=C(\Cn2cncn2)c2ccccc2)c2ccc(O)cc2)cc1 (mixture of isomers) | 519 | 174 | 290 | 47 | – | – | – |
| NCCOc1ccc(/C(=C2\CCc3ccccc32)c2ccc(O)cc2)cc1 (mixture of isomers) | 1350 | 493 | 3180 | – | – | – | – |
| CC/C(=C(/c1ccc(O)cc1)c1ccc(OCC(=O)O)cc1)c1ccccc1 (mixture of isomers) | – | 3680 | – | – | 55 | 57 | – |
| CC/C(=C(/c1ccc(O)cc1)c1ccc(CCCN)cc1)c1ccccc1 (mixture of isomers) | 13.3 | 7340 | 27.1 | 16 | – | – | – |
| CC/C(=C(/c1ccc(O)cc1)c1ccc(CCCN)cc1)c1ccc(O)cc1 (mixture of isomers) | 293 | 491 | 1920 | 6 | – | – | – |

Second part, led by results:

| EC50 [1] [nM] | IC50 [2] [nM] | EC50 [3] [nM] | Activity [4] [%] | Activity [10] [%] | Activity [11] [%] | SMILES | also measured |
| --- | --- | --- | --- | --- | --- | --- | --- |
| – | 913 | – | – | 0 | 0 | CC/C(=C(/c1ccccc1)c1ccc(OCCN)cc1)c1ccccc1 (mixture of isomers) | – |
| 182 | 53.1 | 274 | – | – | – | CC/C(=C(/c1ccc(N)cc1)c1ccc(OCCN)cc1)c1ccccc1 (mixture of isomers) | – |
| 49.9 | 48.1 | 144 | – | – | – | CC/C(=C(/c1ccc(N)cc1)c1ccc(OCCN)cc1)c1ccc(O)cc1 (mixture of isomers) | – |
| 36.5 | 261 | 384 | – | – | – | CCC/C(=C(/c1ccc(O)cc1)c1ccc(OCCN)cc1)c1ccccc1 (mixture of isomers) | – |
| – | 48.9 | – | – | 48 | 64 | N#CC/C(=C(/c1ccc(O)cc1)c1ccc(OCCN)cc1)c1ccccc1 (mixture of isomers) | – |
| – | 30500 | – | – | 62 | 56 | CC/C(=C(/c1ccc(O)cc1)c1ccc(OCCO)cc1)c1ccccc1 (mixture of isomers) | – |
| – | – | – | – | 60 | 60 | CC/C(=C(/c1ccc(O)cc1)c1ccc(OCCBr)cc1)c1ccccc1 (mixture of isomers) | inhibition (INH) [2]: 20% |
| – | – | – | – | 62 | 40 | CC/C(=C(/c1ccc(O)cc1)c1ccc(OCCCl)cc1)c1ccccc1 (mixture of isomers) | inhibition (INH) [2]: 27% |
| 21.3 | 1240 | 21.3 | 33 | – | – | CC/C(=C(/c1ccc(O)cc1)c1ccc(OCCCN)cc1)c1ccccc1 (mixture of isomers) | – |
